# NR2E3 ag-1: inhibitors of NR2E3-RetCOR corepressor binding, primary screen, NR2E3 agonist project, biochemical, TR-FRET, GST-NR2E3, biotin-RetCOR | Photoreceptor-specific nuclear receptor (Homo sapiens), Q9Y5X4 | inhibition of corepressor binding, % at 4.78 µM | 1536-well | 0.12% of 320,000 active;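 active means percent inhibition above the cutoff of mean plus 3 SD of all tested compounds, set per screening campaign, cut at about 20% in these data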;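 further: 0% = DMSO wells and 100% = biotin wells as full block of FRET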
# Target sequence (Q9Y5X4 whole entry, looked up): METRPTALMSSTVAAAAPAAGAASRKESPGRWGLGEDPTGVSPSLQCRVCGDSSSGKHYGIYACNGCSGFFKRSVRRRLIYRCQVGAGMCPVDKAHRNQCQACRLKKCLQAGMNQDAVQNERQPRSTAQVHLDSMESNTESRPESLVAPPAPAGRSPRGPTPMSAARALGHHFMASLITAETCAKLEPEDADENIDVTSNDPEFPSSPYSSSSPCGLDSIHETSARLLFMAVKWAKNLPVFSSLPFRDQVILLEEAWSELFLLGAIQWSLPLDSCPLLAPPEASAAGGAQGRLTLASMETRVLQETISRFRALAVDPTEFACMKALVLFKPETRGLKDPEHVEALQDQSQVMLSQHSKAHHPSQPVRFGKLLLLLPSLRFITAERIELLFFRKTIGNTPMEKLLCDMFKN
#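 system = GST-tagged NR2E3 plus biotinylated RetCOR corepressor | input = 1.35 nM GST-NR2E3 | also added = 7 nM biotin-RetCOR | schedule = 5 h incubation at 4 °C | measured by = TR-FRET with europium anti-GST and streptavidin-D2, 340 nm excitation | read-out = percent loss of FRET ratio relative to control wells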
# PKA-R1A activ: activators of PKA-R1A holoenzyme, primary screen, biochemical, fluorescence polarization, Cy5-IP20, bovine R1A, mouse PKAc; cAMP-dependent protein kinase type I-alpha regulatory subunit (Bos taurus) + …; PKA-R1A dissociation; scaled: DMSO 0%, 113 µM cGMP 100%; activation, % at 11.4 µM; 0.083% of 340,000 active;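 active means percent activation above the mean of all tested compounds plus 3 SD, cut at about 19% in these data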;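 further: higher means more PKAc released from R1A so a rise in polarization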
# PKA-R2B act: activators of PKA-R2B holoenzyme, primary screen, biochemical, fluorescence polarization, Cy5-IP20, human; cAMP-dependent protein kinase catalytic subunit beta (Homo sapiens) + cAMP-dependent …; PKA-R2B holoenzyme dissociation; R2B truncated from residue 108, S112A mutant; 0% DMSO only, 100% 113 µM cGMP; activation, % at 11.4 µM; 0.079% of 340,000 active; AID 504700, 2011;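 active means activation above a cutoff set at the mean over all compounds plus 3 SD, cut at about 18% in these data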;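 further: higher means more holoenzyme dissociation and a rise in polarization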
# Rev-erbA mod: modulators of Rev-erb alpha DNA binding, primary screen, biochemical, FITC-DNA, fluorescence polarization, uHTS; activity, % at 10 µM; 0.79% of 370,000 active; Rev-erbα–FITC-DNA binding, 90 min; AID 1259318, 2017;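 active means activity above about 14%, limit read from the data; passing the limit was not always enough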;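 further: 0% = DMSO wells with 35 nM protein and 100% = DMSO wells with 750 nM protein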
# NR2E3 ag-2: NR2E3 agonists in two-hybrid cells, primary screen, cell-based, luminescence, CHO-S, Gal4-NCOR/VP16-NR2E3; luciferase; inhibition of corepressor binding, % at 3.98 µM; 0.35% of 360,000 active; AID 602229, 2012;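 active means inhibition above the mean of all tested compounds plus 3 SD, cut at about 70% in these data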;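 further: 0% = DMSO with NR2E3 transfected cells and 100% = cells lacking NR2E3 construct; higher means lower luciferase signal from less NR2E3 corepressor binding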
# PG9 binder: binders of HIV-1 gp120 antibody PG9, primary screen, biochemical, TR-FRET; TR-FRET gp120-PG9 antibody binding; inhibition, % at 6.7 µM; HIV-1 gp120 / PG9 antibody interaction; AID 624416, 2012; 0.43% of 360,000 active; in the data active means inhibition above about 8.5%
# NR2E3 ag conf: NR2E3 agonist confirmation in cells, cell-based, luminescence, CHO-S two-hybrid; shares compounds with NR2E3 ag-2; AID 624378, 2012; CHO-S mammalian two-hybrid NR2E3-NCOR, luciferase luminescence; 51% of 2,300 active; inhibition, % at 3.98 µM;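 active means average inhibition above a cutoff equal to the mean inhibition of all tested compounds plus one SD, cut at about 70% in these data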;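 further: 0% = DMSO in NR2E3 cells and 100% = DMSO in cells lacking NR2E3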
# GAL4-VP16 luc: GAL4-VP16 reporter modulators, confirmation, counter-screen for NR2E3 agonist project, cell-based, luminescence, CHO-S, high throughput. shares compounds with NR2E3 ag-2. CHO-S GAL4-VP16 luciferase reporter. inhibition, % at 3.98 µM. 29% of 2,300 active;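 active means mean inhibition above a cutoff equal to the average over all tested compounds plus one standard deviation, cut at about 70% in these data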;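 further: luciferase from a UAS reporter driven by GAL4-VP16 transactivation; 0% = DMSO with VP16-transfected cells and 100% = DMSO with cells lacking VP16; higher means less reporter light so more repression of VP16 activity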
# The depositor's hits bear a star; x = not tested or not shown. This is a sample that favours compounds with a hit; in the whole collection about 1.6% have one here.
SMILES,NR2E3 ag-1,PKA-R1A activ,PKA-R2B act,Rev-erbA mod,NR2E3 ag-2,PG9 binder,NR2E3 ag conf,GAL4-VP16 luc
COc1ccc(C(C)=O)cc1COC(=O)c1c(C)noc1C,-2,-7,7,-6,-35,1,x,x
CC(=O)NNC(=O)c1cc2sccc2s1,1,7,-12,-4,-32,-2,x,x
O=S(=O)(Nc1cccc2ncccc12)c1cccs1,3,-10,-2,x,97*,x,48,24
COc1ccc(Oc2nc(-c3ccccn3)ncc2OC)cc1,1,-7,6,-3,73*,-3,21,-26
S=C(Nc1ccc(I)cc1)OC1CCC12CCC(c1ccccc1)CC2 (configuration not stated),x,x,x,5,x,x,x,x
CC(OCC(O)CN1CCN(S(=O)(=O)c2ccc(Cl)cc2)CC1)c1ccc(Cl)cc1 (configuration not stated),x,11,-4,-2,51,1,59,45
COc1ccc(Cl)cc1Cn1c(C)c(C(=O)NCc2ccc(F)cc2)sc1=O,x,x,x,-2,49,0,45,1
Cc1cccnc1CN1CCN(C(=O)c2cc(COc3ccc4ncccc4c3)on2)CC1,-6,-3,-7,-7,78*,-1,99*,88*
O=C(c1cc(S(=O)(=O)N2CCOCC2)ccc1Cl)N1CCC(Cc2ccccc2)CC1,-2,5,-9,-2,57,0,27,7
O=C(NC1CCCCCCC1)c1cc(COc2ccc3ncccc3c2)on1,x,-3,-5,0,80*,1,95*,88*
O=C(c1cc(COc2cccc3cnccc23)on1)N1CCC(c2ccccc2Cl)C1 (configuration not stated),-1,0,-6,8,95*,-1,78*,68
CO/N=C(/C(=O)N[C@H]1C(=O)N2C(C(=O)OC(C)OC(C)=O)=C(COC(N)=O)CSC12)c1ccco1 (some centres not stated),x,x,x,-5,x,x,x,x
Cc1cc(C)n(-c2nc(Nc3ccccc3)nc(-n3nc(C)cc3C)n2)n1,5,3,-1,-16,-1,-2,x,x
CCCCNc1c(-c2ccc(OC)c(SC3CCCCC3)c2)nc2ccc(C)cn12,x,-17,0,-2,61,3,46,26
COC(=O)C1CN(C2CCCC2)CCS(=O)(=O)N1Cc1cn(Cc2ccc(F)cc2)nn1 (configuration not stated),x,x,x,-2,x,x,x,x
CC(=O)Nc1ccc(S(=O)(=O)Oc2ccc(C(=S)N3CCCCC3)cc2)cc1,-4,3,3,4,55,-3,70*,62
N#Cc1c(NCc2ccccc2)ccnc1NCc1cccnc1,1,-9,-17,9,66,1,57,56
O=C1NC(=S)S/C1=C\c1cc(Cl)ccc1Cl,x,-5,-1,0,81*,-1,99*,69
Oc1ccc(C=Nc2ccc(N3CCOCC3)cc2)c(O)c1,1,6,-3,-8,-13,-3,x,x
Cc1csc2ncnc(NCCc3ccccn3)c12,3,-5,-10,13,71*,-6,90*,77*
Cc1ccc(C)c(S(=O)(=O)Nc2cc3c4c(c2)CCC(=O)N4CCC3)c1,0,-12,-8,6,57,-3,28,-21
COC(=O)[C@]12C[C@H](CC(=O)N3CCN(C(=O)c4ccco4)CC3)C(=O)N(CCc3ccc(OC)c(OC)c3)C1=C[C@H](C(C)(C)C)O[C@@H]2C,x,x,x,12,x,x,x,x
CC(=NNC(=S)N1CCN(c2ccccn2)CC1)c1ccccn1,x,-5,5,7,4,-1,x,x
CC1CC(C)C(=O)C(C(CC2CC(=O)NC(=O)C2)OC(=O)CC(=O)c2ccccc2)C1 (configuration not stated),x,-1,-1,5,90*,1,99*,88*
NC(=O)CC(NC(=O)Cc1ccc(Cl)cc1)c1ccc(NC2CC3CCC2C3)c([N+](=O)[O-])c1 (configuration not stated),3,-3,2,8,98*,1,-21,-7
SMILES,NR2E3 ag-1,PKA-R1A activ,PKA-R2B act,Rev-erbA mod,NR2E3 ag-2,PG9 binder,NR2E3 ag conf,GAL4-VP16 luc
Fc1ccc2[nH]c3c(NCc4ccccc4)ncnc3c2c1,-2,-8,-2,0,90*,0,97*,87*
O=C(CNC(=O)c1sc2ccccc2c1Cl)NCc1cccnc1,0,-4,1,0,-2,0,x,x
COc1cnc(-c2ccccn2)nc1Oc1cccc(Cl)c1,1,2,-14,-2,62,0,15,3
Cc1ccc(N2C(=O)c3cccc4c(C(=O)O)ccc(c34)C2=O)cc1,2,x,x,2,x,-1,x,x
COc1ccccc1CCn1cnc(-c2ccc(OC)c(OC)c2)c1CC(C)C,x,x,x,3,x,1,x,x
Cc1oc(C(C)(C)C)cc1C(=O)NCc1ccc2c(c1)OCO2,2,1,-6,1,-13,-1,x,x
Cn1nc(C(C)(C)C)cc1C(=O)NCc1ccc2c(c1)OCO2,-4,3,-3,-7,105*,-3,95*,79*
CC(C)=CC([C@]12C[C@H](CO)N[C@@H]1Nc1ccccc12)S(=O)(=O)c1ccccc1 (some centres not stated),x,x,x,-2,x,x,x,x
